TDP2 absorb = blocks human TDP2 phosphodiesterase activity; hit rate 0.34% among 370,000; AID 720702; inhibition, % at 12.8 µM; O95551; recombinant TDP2, T5PNP hydrolysis, p-nitrophenol absorbance 415 nm;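 active = inhibition above the mean of all tested compounds plus 3 SD, set per campaign, cut at about 25% in these data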;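 also: 0% = DMSO with enzyme and 100% = buffer with substrate but no TDP2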
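System – recombinant human TDP2 · Amount – 120 nM TDP2 per well · Buffer or medium – Mg2+-containing Tris-HCl buffer, pH 7.5 · Reagent – T5PNP substrate, 5 mM · Dosing – 12.8 µM single point, 1% DMSO · Incubation – 2 h at 37 °C · Measured by – epi absorbance · Read-out basis – percent inhibition · Benchmarks – high control without enzyme, low control DMSO plus TDP2 · Repeats – singlicate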
UHRF1 MBD2 ctr = human UHRF1 methylated DNA binding inhibitors. Q96T88. UHRF1 binding to methylated oligo, TR-FRET. inhibition, % at 4.4 µM. hit rate 0.75% among 370,000. AID 687016; in the data active = inhibition above about 21%;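 also: UHRF1 SRA domain binding a hemimethylated CpG hairpin DNA probe; 0% = median of test compound wells and 100% = reference inhibitor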
LEDGF integ inh = blocks HIV-1 LEDGF/p75-dependent DNA integration. TR-FRET IN-LEDGF/p75 DNA integration, Eu/Cy5. inhibition, % at 3.7 µM. hit rate 0.64% among 370,000. AID 743269;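 active = inhibition above the screen-wide mean plus 3 SD, cut at about 13% in these data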;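 also: signal is the Cy5 over europium emission ratio at 671 and 618 nm; 0% = plate median of compound wells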
SIAE primary = inhibitors of human sialic acid acetylesterase SIAE | Q9HAT2 | SIAE FP-Rh probe binding, fluorescence polarization | inhibition, % at 9.66 µM | hit rate 0.69% among 370,000 | AID 1053197;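 active = inhibition above a cutoff: mean of compounds within the control limits plus 3 SD of those, cut at about 17% in these data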;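 also: 0% = plate median of compound wells and 100% = probe without SIAE protein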
Target sequence (Q9HAT2 whole entry, looked up): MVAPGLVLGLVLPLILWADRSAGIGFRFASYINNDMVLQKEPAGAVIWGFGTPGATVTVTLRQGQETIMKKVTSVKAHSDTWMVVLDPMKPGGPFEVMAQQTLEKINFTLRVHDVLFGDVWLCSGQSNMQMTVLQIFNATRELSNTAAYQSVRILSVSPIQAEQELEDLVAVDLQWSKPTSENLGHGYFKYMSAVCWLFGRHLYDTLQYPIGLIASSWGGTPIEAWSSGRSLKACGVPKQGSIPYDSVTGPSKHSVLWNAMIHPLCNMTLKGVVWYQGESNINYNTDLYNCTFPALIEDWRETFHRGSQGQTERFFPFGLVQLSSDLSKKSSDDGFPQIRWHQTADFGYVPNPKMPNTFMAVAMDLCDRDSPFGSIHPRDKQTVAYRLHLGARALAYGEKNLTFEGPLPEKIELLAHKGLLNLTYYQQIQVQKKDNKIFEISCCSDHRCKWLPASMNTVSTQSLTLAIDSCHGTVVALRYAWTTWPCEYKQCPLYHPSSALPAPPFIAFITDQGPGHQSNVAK
MBD2 DNA inh = MBD2-methylated oligo binding inhibition; Q9UBB5; inhibition, % at 4.4 µM; hit rate 0.31% among 370,000; TR-FRET, MBD2 binding to methylated oligonucleotide; in the data active = inhibition above about 13%
PRMT1 inh = PRMT1 (human) inhibition, primary screen | Q99873 | recombinant PRMT1, activity-based probe fluorescence polarization | inhibition, % at 2.79 µM | hit rate 1.3% among 370,000 | AID 652257;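 active = inhibition above about 21% made by adding two undisclosed values, limit read from the data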
* hit, by the source's call. Most compounds without a hit are left out; they make up all but 3.3% or so of the library.

SMILES | TDP2 absorb | UHRF1 MBD2 ctr | LEDGF integ inh | SIAE primary | MBD2 DNA inh | PRMT1 inh
Cc1ccc(NC(=O)CN2C(=O)N/C(=C/c3cccn3-c3ccc(C(=O)O)cc3)C2=O)cc1 | 16 | 102* | 57* | 1 | 72* | 30*
O=C(O)c1ccc(N2C(=O)c3cccc4c(C(=O)O)ccc(c34)C2=O)cc1 | -3 | 24* | 3 | 2 | 6 | 12
O=C(CSC1CC(=O)N(c2ccc(C(=O)O)cc2)C1=O)Nc1ccc2ccccc2c1 (stereo not given) | -2 | 1 | 4 | 7 | -4 | 19
CSc1nsc(SCC(=O)Nc2c(C)n(C)n(-c3ccccc3)c2=O)n1 | 2 | -1 | -2 | 8 | 1 | 22*
CC(=O)Nc1ccc(NC(=O)C(C)OC(=O)CN(C)S(=O)(=O)c2ccc(Cl)cc2)cc1 (stereo not given) | 7 | -1 | -1 | 2 | 4 | -1
COc1ccc(-c2nnc(-c3cccs3)o2)cc1OC | 0 | -2 | 0 | 0 | 3 | 1
CCOc1ccc(C=NNC(=O)c2cc(-c3ccc(Cl)cc3)n[nH]2)cc1 | 12 | -2 | -2 | -8 | 3 | 2
COc1ccc(CN(CCN2CCOCC2)C(=O)c2cc(F)cc(F)c2)cc1OC | 6 | 0 | 5 | -4 | -1 | -2
O=c1[nH]c(SCc2nc3ccccc3c(=O)n2-c2ccccc2)nc2ccccc12 | 4 | 35* | 3 | -5 | -7 | 2
COc1ccc(NC2CCN(C3CC(=O)N(c4ccc(F)c(Cl)c4)C3=O)CC2)cc1 (stereo not given) | 4 | 1 | -4 | -2 | 1 | 2
N#CC(c1nc2ccccc2nc1N1CCCC1)S(=O)(=O)c1ccccc1 (stereo not given) | 1 | -9 | 2 | 6 | -6 | 9
CCOC(=O)C1=C(COC(=O)/C=C/c2ccccc2)NC(=O)NC1C (stereo not given) | 13 | -4 | 1 | 0 | 0 | 1
COc1cc(-c2nnc(-c3cccs3)o2)cc(OC)c1OC | -7 | 2 | -3 | 18* | -5 | 0
COc1ccc(OC)c(NC(=O)C2(C)CCN2C(=O)CC2CC2)c1 (stereo not given) | 8 | 28* | 3 | -6 | 1 | 0
C[C@H]1CN([C@@H](C)CO)S(=O)(=O)c2ccc(C#Cc3cccnc3)cc2O[C@@H]1CN(C)C(=O)Nc1ccc2c(c1)OCO2 | 4 | 22* | 4 | 4 | 7 | -1
CCC[C@H]1[C@@H](NCc2ccccc2)CC[C@@]23CCCN2C(=O)CCC[C@@H]13 | -6 | 1 | 5 | -1 | -6 | -2
CC(=O)CC[C@@H]1CC[C@]2(CCCN(S(C)(=O)=O)C2)O1 | -2 | 1 | -3 | -2 | 6 | 9
O=C(CSC1=NCCS1)Nc1ccccc1F | 0 | 0 | 0 | 1 | 3 | 22*
CC(OC(=O)C1=NN(c2ccccc2)C(=O)CC1)C(=O)NC1CCCCC1C (stereo not given) | 4 | 48* | 3 | 4 | 1 | -2
Cc1cc(C)c2nc(NNC(=O)c3ccc(S(=O)(=O)N4CC(C)CC(C)C4)cc3)sc2c1 (stereo not given) | -11 | -2 | 15* | 0 | 5 | 12
N#Cc1ccc(/C=C2\CC3(OC(=O)c4cccc(F)c4)CCCN2C3)cc1 (stereo not given) | -2 | -1 | 3 | 1 | 5 | -2
CCCCSc1nc2[nH]ncc2c(=O)[nH]1 | -2 | 68* | 1 | -5 | -6 | -1
O=C(NCCc1cccc(F)c1)c1cc2ccccn2n1 | 6 | 0 | 0 | -2 | -6 | 0
C[C@H]1[C@@H](NC(=O)C2CCC2)CC[C@@]23CCCN2C(=O)CCC[C@@H]13 | 9 | 1 | 10 | 0 | -4 | 1
COC(=O)/C=c1/s/c(=C(/C#N)C(=O)N2CCOCC2)n(-c2ccccc2)c1=O | -9 | 80* | -2 | -4 | 2 | -3
O=C(CCl)c1cc2c3c(c1)CC(=O)N3CCC2 | 9 | -1 | 2 | 1 | -3 | 8
CCOc1ccc(NC(=O)CN(C)C(=O)c2ccccc2Cc2ccccc2)cc1OCC | 1 | 21* | 3 | 8 | 5 | 4
CC1=CC(=O)N(c2cccc3c(N4C(=O)C=C(C)C4=O)cccc23)C1=O | -1 | 23* | 7 | -50 | 15* | 10

Compound activity as filed in PubChem BioAssay.
